Assay [1] relates to T98G. The experiment in a line: Cytotoxicity against human T98G cells assessed as cell killing at 10 uM after 72 hrs by WST-1 assay relative to control. The class given is functional. In short, it runs like this: (§1)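 Maximal killing is the largest % loss of viability against 0.1% DMSO vehicle, read by WST-1 72 h after treatment, at the stated concentration. T98G/HepG2 grown in DMEM/10% FBS; patient-derived GBM grown in NeuroCult NSA with B-27, EGF and FGF2 (20 ng/mL each). Mean ± SEM of ≥3 independent experiments in triplicate.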

Assay [2] deals with T98G. The experiment in a line: Cytotoxicity against human T98G cells after 72 hrs by WST-1 assay. The class given is functional, cell-based. In short, it runs like this: (§2)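 Viability read with WST-1 72 h after treatment with increasing concentrations; DMSO vehicle 0.1% final. T98G and HepG2 grown in DMEM/10% FBS/pen-strep at 37 °C, 5% CO2. Patient-derived GBM cells (WHO grade IV; proneural, classical, mesenchymal) grown in NeuroCult NSA with B-27, 20 ng/mL EGF and 20 ng/mL FGF2. EC50 from curve fit, reported only when extrapolable. Mean of ≥3 independent experiments in triplicate.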

For assay [3], the system named is T98G. The assay is described as follows: Cytotoxicity against human T98G cells assessed as cell killing at 3 uM after 72 hrs by WST-1 assay relative to control. It counts as functional. The essentials: as §1
The test system of assay [4] is HepG2. The assay is described as follows: Cytotoxicity against human HepG2 cells assessed as cell killing at 5.6 uM after 72 hrs by WST-1 assay relative to control. The class given is functional. The essentials:
as §1

Assay [5] relates to HT-29. The experiment in a line: Cytotoxicity against human HT-29 cells after 48 hrs by sulforhodamine B assay. The class given is functional, cell-based.
Assay [6] has as its system GBM. The assay is described as follows: Cytotoxicity against patient-derived proneural GBM cells after 72 hrs by WST-1 assay. It counts as functional, cell-based. The note with it: Homo sapiens. In short, it runs like this:
as §2

For assay [7], the system named is GBM. The experiment in a line: Cytotoxicity against patient-derived mesenchymal GBM cells assessed as cell killing at 1 uM after 72 hrs by WST-1 assay relative to control. The class given is functional, Homo sapiens. The essentials:
as §1

Assay [8] is described as follows: Induction of bovine brain microtubule destabilization assessed as increase in free tubulin levels after 15 mins by Coomassie G-250 staining-based polyacrylamide gel electrophoresis method. Also on record: species or system Bos taurus. In short, it runs like this: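 Bovine brain tubulin purified, polymerized into MTs and sheared. Sheared MTs incubated with compound at 37 °C for 15 min, then centrifuged 10 min at 42,000 rpm at 37 °C. Supernatant (free tubulin) and pellet (MT) run on polyacrylamide gels. EC50 from representative experiments repeated three times.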

In assay [9] the test system is SF-295. The experiment in a line: Cytotoxicity against human SF295 cells after 48 hrs by sulforhodamine B assay. It counts as functional, cell-based.
Assay [10] relates to GBM. The assay is described as follows: Cytotoxicity against patient-derived classical GBM cells after 72 hrs by WST-1 assay. The class given is functional, cell-based. The note with it: Homo sapiens. The essentials: as §2
Assay [11] concerns GBM. The experiment in a line: Cytotoxicity against patient-derived mesenchymal GBM cells after 72 hrs by WST-1 assay. To be noted: Homo sapiens. The class given is functional, cell-based. The essentials:
as §2

The nature of assay [12]: Inhibition of bovine brain t in presence of 0.4 mM GTP. Also on record: species or system Bos taurus.
In assay [13] the test system is HepG2. The assay is described as follows: Cytotoxicity against human HepG2 cells after 72 hrs by WST-1 assay. To be noted: HepG2, 72 h. It counts as functional, cell-based. The essentials: as §2
For assay [14], the system named is GBM. The assay is described as follows: Cytotoxicity against patient-derived classical GBM cells assessed as cell killing at 3 uM after 72 hrs by WST-1 assay relative to control. The class given is functional, Homo sapiens. In short, it runs like this: as §1
For assay [15], the species on record is Bos taurus. The assay is described as follows: Inhibition of [3H]colchicine binding to bovine brain tubulin at 5 uM after 1 hr liquid scintillation counting assay relative to control.
Assay [16] concerns SF-539. The experiment in a line: Cytotoxicity against human SF539 cells after 48 hrs by sulforhodamine B assay. The class given is functional, cell-based.
For assay [17], the system named is COLO 205. The assay is described as follows: Cytotoxicity against human COLO205 cells after 48 hrs by sulforhodamine B assay. The class given is functional, cell-based.
The subject of assay [18] is HCC 2998. The experiment in a line: Cytotoxicity against human HCC2998 cells after 48 hrs by sulforhodamine B assay. The class given is functional, cell-based.
The subject of assay [19] is GBM. The experiment in a line: Cytotoxicity against patient-derived classical GBM cells assessed as cell killing at 5.6 uM after 72 hrs by WST-1 assay relative to control. It counts as functional, Homo sapiens. The essentials: (§3)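 Patient-derived GBM cells come from freshly resected WHO grade IV tumours. They are subtyped proneural, classical or mesenchymal and kept in NeuroCult NSA medium with B-27, 20 ng/mL EGF and 20 ng/mL FGF2. Cells were treated with increasing compound concentrations (DMSO 0.1% final). Viability was read by WST-1 after 72 h. Maximal killing is the largest % reduction versus vehicle. Mean of ≥3 independent experiments in triplicate.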

Assay [20] has as its system GBM. The assay is described as follows: Cytotoxicity against patient-derived mesenchymal GBM cells assessed as cell killing at 10 uM after 72 hrs by WST-1 assay relative to control. It counts as functional, Homo sapiens. The essentials: as §3
The subject of assay [21] is GBM. The experiment in a line: Cytotoxicity against patient-derived proneural GBM cells assessed as cell killing at 5.6 uM after 72 hrs by WST-1 assay relative to control. It counts as functional, Homo sapiens. In short, it runs like this:
as §3

The subject of assay [22] is T98G. The experiment in a line: Cytotoxicity against human T98G cells assessed as cell killing at 1 uM after 72 hrs by WST-1 assay relative to control. It counts as functional. In short, it runs like this: as §1
Assay [23] relates to GBM. The assay is described as follows: Cytotoxicity against patient-derived proneural GBM cells assessed as cell killing at 1 uM after 72 hrs by WST-1 assay relative to control. It counts as functional, Homo sapiens. The essentials:
as §1

Assay [24] has as its system HepG2. The assay is described as follows: Cytotoxicity against human HepG2 cells assessed as cell killing at 10 uM after 72 hrs by WST-1 assay relative to control. The class given is functional. The essentials: as §1
Assay [25] deals with GBM. The assay is described as follows: Cytotoxicity against patient-derived mesenchymal GBM cells assessed as cell killing at 3 uM after 72 hrs by WST-1 assay relative to control. It counts as functional, Homo sapiens. The essentials: as §1
The subject of assay [26] is HepG2. The experiment in a line: Cytotoxicity against human HepG2 cells assessed as cell killing at 0.6 uM after 72 hrs by WST-1 assay relative to control. The class given is functional. The essentials:
as §1

Assay [27] relates to GBM. The assay is described as follows: Cytotoxicity against patient-derived classical GBM cells assessed as cell killing at 1 uM after 72 hrs by WST-1 assay relative to control. The class given is functional, Homo sapiens. The essentials: as §1
The species named for assay [28] is Bos taurus. The assay is described as follows: Inhibition of [3H]colchicine binding to bovine brain tubulin at 1 uM after 1 hr liquid scintillation counting assay relative to control.
Assay [29] relates to T98G. The assay is described as follows: Cytotoxicity against human T98G cells assessed as cell killing at 100 nM after 72 hrs by WST-1 assay relative to control. The class given is functional. The essentials: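 T98G human GBM cells (ATCC, STR-authenticated, under 6 months in culture) grown in DMEM with 10% FBS and penicillin/streptomycin, 37 °C, 5% CO2. Exposed to increasing compound concentrations in DMSO (0.1% final) for 72 h, then WST-1 viability read. Maximal killing is the largest % viability reduction versus vehicle over the concentrations tested. Mean of ≥3 independent experiments in triplicate.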

pEC50, pIC50: −log10 of the molar value. The source made the active and inactive calls. The rule behind the calls is not given here.

On to `CCn1c2ccccc2c2cc(C(=O)N3CCN(C)CC3)ccc21`, for which the “%max” value in assay [1] was 13.2%. This compound also gave a pEC50 in [2] of less than 5.00.
For the compound `Cc1ccc(C(=O)n2c3ccccc3c3ccccc32)c2ccccc12`, the “%max” value in assay [1] came to 89.1%. The compound further showed a pEC50 in [2] of 6.02.
On to `CCn1c2ccccc2c2cc(C(=O)Cc3ccccc3)ccc21`, for which the “%max” value in assay [1] is 14%. Also, in [2], the pEC50 was less than 5.00.
`CCn1c2ccccc2c2cc(C(=S)c3ccc(C)c4ccccc34)ccc21` had a negative logarithm of the EC50 (pEC50) in assay [2] of less than 5.00. Moreover, the “%max” value in [3] is reported as -17%.
`CCn1c2ccccc2c2cc(C(=O)c3ccc(Cl)cc3)ccc21`: in assay [1], the “%max” value came to 71.1%. For the same compound, the pEC50 in [2] was 5.82.
Turning to `Cc1ccc(C(=O)c2ccc3c(c2)c2ccccc2n3CC(F)(F)F)c2ccccc12`, the “%max” value in [1] is 35.6%. Also, the pEC50 in assay [2] was 5.25.
As to `CCn1c2ccccc2c2cc(C(=O)c3ccc(C)c4ccccc34)ccc21`, the “%max” value was 25% in assay [4], 45.3% in [1], 64.3% in assay [7] and 47.9% in assay [14]. The outcome in assay [5], in [9], in assay [16], in assay [17] and in [18] was Active. The pEC50 in assay [6] is 6.27; in [8], 5.68; in assay [2], 7.06; in assay [10], 6.16; in [11], 6.57; in [13], 5.77. In addition, in assay [12], the pIC50 is 5.85. The compound also returned an inhibition in [15] of 53%.
Regarding `CCn1c2c(c3ccccc31)CN(C(=O)c1ccc(C)c3ccccc13)CC2`, the negative logarithm of the EC50 (pEC50) in assay [2] is less than 5.00. Besides, the “%max” value in assay [3] is on record as 45.1%.
For the compound `CCn1c2ccccc2c2cc(C(=O)c3cccc4ccccc34)ccc21`, in assay [1], the “%max” value is reported as 72%. The compound further gave a negative logarithm of the EC50 (pEC50) in assay [2] of 5.77.
Turning to `CCn1c2ccccc2c2cc(C(=O)N3CCCc4ccccc43)ccc21`, the “%max” value was determined as 98.6% in assay [19]; 8.3% in [4]; 97.2% in assay [20]; 98.9% in assay [21]; 89% in assay [22]. Further, the pEC50 in [6] is 6.21; in [8] it was 5.28; in assay [2], 6.12; in [10] it was 6.07; in assay [11], 5.74. Further, the pIC50 in assay [12] is 5.36. This compound had an inhibition in assay [15] of 41%.
`CCn1c2ccccc2c2cc(C(=O)c3cccc4cccnc34)ccc21`: the “%max” value in assay [1] is recorded as 60%. In assay [2], this compound had a pEC50 of 5.06.
In the case of `CCn1c2ccc(C(=O)c3ccc(C)c4ccccc34)cc2c2ccc(OC)cc21`, the “%max” value in [1] is on record as 71.6%. In [2], this compound had a pEC50 of 5.59.
`CCn1c2ccccc2c2cc(C(=O)c3ccc(F)cc3)ccc21`: the “%max” value in assay [1] is given as 54.8%. The pEC50 in [2] is 5.10.
For `CCn1c2ccccc2c2cc(C(=O)c3ccc(C)cc3)ccc21`, the pEC50 in [2] is 6.00. For the same compound, the “%max” value in assay [3] was found to be 83.6%.
For `CCCn1c2ccccc2c2cc(C(=O)c3ccc(C)c4ccccc34)ccc21`, the “%max” value in assay [1] came to 16.3%. This compound also showed a pEC50 in assay [2] of less than 5.00.
As to `CCn1c2ccccc2c2cc(C(O)c3ccc(C)c4ccccc34)ccc21` (centres undefined), the result in [5], in assay [9], in assay [16], in [17] and in [18] was Active. For the same compound, the pEC50 in assay [6] is 6.20; in assay [8] it was 5.19; in assay [2], 6.25; in [10], 6.20; in assay [11] it was 6.41; in [13] it was 7.00. For the same compound, the “%max” value in assay [23] is recorded as 44%; in [24] it was 30.8%; in [14], 56%; in assay [3], 72.8%; in [25] it was 50.6%. In addition, the pIC50 in assay [12] is 5.80. In [15], this compound had an inhibition of 70%.
Consider `CCn1c2ccccc2c2cc(C(=O)c3cccc4ncccc34)ccc21`, for which the result in assay [5], in [9], in assay [16], in assay [17] and in assay [18] was Active. Besides, the pEC50 was 6.50 in [6]; 5.47 in assay [8]; 6.74 in assay [2]; 6.39 in assay [10]; 6.47 in [11]; 7.18 in assay [13]. In addition, the “%max” value in assay [7] is given as 58.9%; in [23], 44.8%; in assay [26], 28.6%; in [27], 53.9%; in assay [22], 74.4%. For the same compound, in assay [12], the negative-log IC50 (pIC50) was 6.05. In addition, the values for the inhibition in assay [15] and in [28] were 91% and 61%, respectively.
Turning to `CCn1c2ccccc2c2cc(C(=O)c3cccc4c3NCCC4)ccc21`, the pEC50 in assay [2] was less than 5.00. The “%max” value in assay [29] is on record as -18%.

The record behind these values is ChEMBL document CHEMBL4265971, “Modified carbazoles destabilize microtubules and kill glioblastoma multiform cells” (Eur J Med Chem, 2018).
